# Measured values pooled from the literature.
# Protocols differ between the studies behind these lines.
# Effect on: metabolic stability
# Host: human
SMILES,system,conditions,half-life [min]
COc1ccc([C@@H]2Sc3ccccc3N(CCN(C)C)C(=O)[C@@H]2OC(C)=O)cc1,liver microsomes,,53.5
CC(C)Oc1ccc(S(=O)(=O)c2ccc(Oc3cc(OCC(N)=O)c(C(=O)C(Cl)Cl)cc3[N+](=O)[O-])cc2)cc1,liver microsomes,20 µM,46.7
O=C(c1ccc(F)cc1)C1CCN(CCn2c(=O)[nH]c3ccccc3c2=O)CC1,liver microsomes,,35.4
CCOc1ccc2ccc(=O)oc2c1,hepatocytes,1 µM,11.4
CC1(CN)CCN(c2cnc3c(Sc4ccncc4Cl)n[nH]c3n2)CC1,liver microsomes,,36.7
O=c1ccc2ccc(O)cc2o1,liver microsomes,,1.85
CC(C)[N+](C)(CCOC(=O)C1c2ccccc2Oc2ccccc21)C(C)C,plasma,,25.8
O=C1CC[C@H](N2Cc3cc(N4CCN(CC5CCN(c6ccc([C@@H]7c8ccc(O)cc8CC[C@@H]7c7ccccc7)cc6)CC5)CC4)ccc3C2=O)C(=O)N1,hepatocytes,1 µM,53.8
O=c1ccc2cc(O)ccc2o1,liver microsomes,20 µM,63.5
CCC(CC)COC(=O)[C@H](C)N[P@@](=O)(OC[C@@H]1C[C@@H](O)[C@H](n2cnc3c(N)ncnc32)O1)Oc1ccccc1,liver microsomes,1 µM,0.67
O=c1ccc2ccc(O)cc2o1,hepatocytes,1 µM,12.4
CCC(CC)COC(=O)[C@H](C)N[P@](=O)(OC[C@@H]1C[C@@H](O)[C@H](n2cnc3c(N)nc(F)nc32)O1)Oc1ccccc1,liver microsomes,1 µM,1.42
CCOc1ccc(NC(C)=O)cc1,liver microsomes,,67.1
Nc1ncnc2c1ncn2[C@@H]1O[C@H](CO)C[C@H]1O,liver microsomes,1 µM,12.3
CSc1ncc(Br)c(C(=O)N[C@@H](CCC(=O)O)C(=O)N[C@@H](Cc2ccc3ccccc3c2)C(=O)N[C@@H](CC(C)C)C(=O)N[C@@H]2C[C@H]2c2ccccc2)n1,plasma,,1900
